Measured values collected from several papers.
Each line is one published result; the experiments were not run side by side.
Target: Serine/threonine-protein kinase ICK (CILK1, Homo sapiens, UniProt Q9UPZ9)
One construct used (Q9UPZ9 1-632): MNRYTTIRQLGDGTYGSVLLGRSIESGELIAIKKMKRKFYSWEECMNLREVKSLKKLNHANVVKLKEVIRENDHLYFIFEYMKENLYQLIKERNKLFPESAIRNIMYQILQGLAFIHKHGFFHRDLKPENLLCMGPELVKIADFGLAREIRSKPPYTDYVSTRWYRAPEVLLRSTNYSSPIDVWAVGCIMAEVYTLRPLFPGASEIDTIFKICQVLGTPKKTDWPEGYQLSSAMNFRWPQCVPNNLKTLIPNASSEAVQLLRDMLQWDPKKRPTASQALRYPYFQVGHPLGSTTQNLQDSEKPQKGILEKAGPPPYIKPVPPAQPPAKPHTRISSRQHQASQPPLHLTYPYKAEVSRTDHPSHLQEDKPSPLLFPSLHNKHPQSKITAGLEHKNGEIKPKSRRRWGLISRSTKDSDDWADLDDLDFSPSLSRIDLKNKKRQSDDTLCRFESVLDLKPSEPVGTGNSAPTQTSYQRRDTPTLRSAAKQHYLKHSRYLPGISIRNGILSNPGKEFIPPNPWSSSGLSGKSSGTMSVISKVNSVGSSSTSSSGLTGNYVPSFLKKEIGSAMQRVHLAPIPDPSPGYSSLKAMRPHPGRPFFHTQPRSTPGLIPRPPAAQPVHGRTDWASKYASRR

Structure (SMILES)	observed	method	tested at	remaining binding [%]
FC(F)(F)Oc1cccc(-c2cnc3ccc(-c4ccncc4)nn23)c1	cell-free assay	competition with immobilised ligand	5 µM	4.5
O=C(c1ccc(Nc2ncc(Cl)c(-c3ccc(Cl)s3)n2)cc1)N1CCC(N2CCCC2)CC1	binding	competition with immobilised ligand	1 µM	32
CS(=O)(=O)NCC[C@H](NC(=O)c1cncc2c1cnn2-c1ccc(F)cc1)c1ccnc(S(C)(=O)=O)c1	binding	competition with immobilised ligand	1 µM	100
CN(C)c1nccc(-c2cnc3ncccn23)n1	binding		1 µM	81
CNC(=O)[C@@H]1CC[C@@H](n2c(-c3ccc4cnccc4c3)nc3ccc(C(=O)NCc4cccc(C(N)=O)c4)cc32)C1	binding	competition with immobilised ligand	1 µM	100
CCN1CCN(Cc2ccc(C(=O)Nc3ccc(C)c(Oc4ccc5c(c4)CC(=O)N5)c3)cc2C(F)(F)F)CC1	binding	competition with immobilised ligand	1 µM	100
COc1ccnn2ncc(-c3ccnc(N(C)C)n3)c12	binding		1 µM	74
Nc1ncc2c(n1)-c1c([nH]c3ccc(C#CC4CC4)cc13)CCCC2	binding	competition with immobilised ligand	1 µM	98
CN(C)c1ncc(F)c(-c2cnn3ncccc23)n1	binding		1 µM	89
O=C(c1ccc(Nc2nccc(-c3cc4ccccc4s3)n2)cc1)N1CCC(N2CCCC2)CC1	binding	competition with immobilised ligand	1 µM	74
C[C@@]1(Cc2ccc(C#N)cc2)C(=O)N(c2cc(Cl)cc(Cl)c2)c2ncc(C(=O)NC3(c4nc(C5CCC5)no4)CC3)n21	cell-free assay	competition with immobilised ligand	1 µM	100
C[C@@H]1CCN(c2nccc(-c3cnn4ncccc34)n2)C1	binding		1 µM	58
O=C(Nc1c[nH]nc1C(=O)NC1CCNCC1)c1cc(F)cc(F)c1	binding	competition with immobilised ligand	1 µM	84
Cc1c(NC(=O)c2cc(C(N)=O)nc3cc(F)ccc23)c(C(F)(F)F)nn1Cc1ccc(C(C)(C)C)cc1	cell-free assay	competition with immobilised ligand	1 µM	61
CN(CCCC(F)(F)F)c1nccc(-c2cnn3ncccc23)n1	binding		1 µM	100
O=C(Nc1cccnn1)N1CC(C/C=C/c2cncc(Oc3ccc(C(F)(F)F)cn3)n2)C1	cell-free assay	competition with immobilised ligand	1 µM	80
C[C@@H](c1ccc(-n2cnc3c(N)ncnc32)cc1)N1CCc2nn(C)c(Cc3ccccc3)c2C1=O	binding	competition with immobilised ligand	0.1 µM	48
Nc1cnc(N2CCc3cc(S(=O)(=O)Nc4c(F)cc(Cl)cc4F)cc(N4CCCC4=O)c32)nc1	cell-free assay	competition with immobilised ligand	1 µM	80
CN(C)c1nccc(-c2cnn3ncccc23)n1	binding		1 µM	91
O=C(NCCCN1CCOCC1)c1ccc(Nc2ncc(Cl)c(-c3ccc(Cl)s3)n2)cc1	binding	competition with immobilised ligand	1 µM	62
CN([C@@H]1CCc2c(CC(=O)O)c3ccccc3n2C1)S(=O)(=O)c1ccc(F)cc1	cell-free assay	competition with immobilised ligand	1 µM	100
